This is a sample that favours compounds with a hit; in the whole collection about 3.3% have one here.
Statin myotox sup: protects C2C12 myotubes from simvastatin toxicity | ATP luminescence, 48 h; scaled: DMSO 0, geranylgeraniol control 100 | rescue of ATP level, % at 7.49 µM | 330,000 tested, 0.78% active | AID 602340;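 active = mean ATP rescue above about 67%, or every replicate alone reaching that limit, limit read from the data, passing the limit was not always enough; inconclusive = no clear call, values can overlap the other calls; inactive = mean under the limit and some replicate under it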;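 note: myotubes were challenged with 10 µM simvastatin during compound exposure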
FGF22 binding: FGF22 (human) thermal shift binding. Q9HCT0. recombinant FGF22 thermal shift, SYPRO orange fluorescence; percent of sucrose octasulfate shift, DMSO zero. activity (Tm shift, normalised), % at 9.99 µM. 340,000 tested, 1.5% active. AID 651658;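 active = mean Tm shift, scaled 0 neutral to 100 positive control, at about 1.3% or above, every replicate too, limit read from the data; inconclusive = no clear call, values can overlap the other calls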
E-selectin induc: induces E-selectin expression in human endothelial cells; AID 686992; activation, % at 7.58 µM; P16581; 260,000 tested, 0.37% active; HUVEC E-selectin immunofluorescence imaging; normalized: neutral wells 0, TNF-alpha wells 100;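 active = mean E-selectin-positive cell signal at least 10% of the positive control, reached in at least 60% of replicates, without over 20% cell loss; inconclusive = no rule given, readout overlaps actives, possibly toxicity-flagged; inactive = the rest, including those meeting only one limit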
Target sequence (P16581 whole entry, looked up): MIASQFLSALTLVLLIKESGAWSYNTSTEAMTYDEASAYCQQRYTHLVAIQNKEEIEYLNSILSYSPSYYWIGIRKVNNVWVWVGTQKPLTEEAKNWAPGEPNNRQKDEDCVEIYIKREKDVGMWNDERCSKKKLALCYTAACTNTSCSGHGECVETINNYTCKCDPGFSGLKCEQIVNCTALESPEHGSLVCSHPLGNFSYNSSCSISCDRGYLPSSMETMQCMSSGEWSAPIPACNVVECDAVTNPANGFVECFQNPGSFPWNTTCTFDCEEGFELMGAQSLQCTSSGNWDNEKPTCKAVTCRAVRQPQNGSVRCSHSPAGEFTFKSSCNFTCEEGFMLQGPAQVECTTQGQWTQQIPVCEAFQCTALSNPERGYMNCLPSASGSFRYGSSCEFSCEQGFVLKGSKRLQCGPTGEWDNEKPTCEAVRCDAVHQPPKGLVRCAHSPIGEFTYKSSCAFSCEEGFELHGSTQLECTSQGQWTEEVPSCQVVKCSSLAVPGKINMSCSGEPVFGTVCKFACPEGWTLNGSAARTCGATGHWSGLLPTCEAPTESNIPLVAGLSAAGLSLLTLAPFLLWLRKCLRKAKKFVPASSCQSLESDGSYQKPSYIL
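Test system: HUVEC | Signal: Immunofluorescence imaging | Read-out: Percent E-selectin-positive cells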
DENV2 CPE rescue: inhibitors of DENV2 cytopathic effect. DENV2-infected cells, cytopathic effect rescue, plate reader. CPE inhibition, % at 9.99 µM. 350,000 tested, 1.7% active; in the data active = CPE inhibition above about 20%, passing the limit was not always enough; inconclusive = no clear call, values can overlap the other calls; tested in BHK-21 cells;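 note: 0% = median of neutral control wells and 100% = median of positive control wells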
PglD DTNB: PglD (C. jejuni) enzyme inhibition; purified PglD enzyme, DTNB colorimetric CoA detection; inhibition, % at 12.5 µM; 360,000 tested, 0.098% active; AID 602405; in the data active = inhibition above about 16%, passing the limit was not always enough; inconclusive = no clear call, values can overlap the other calls
Xi reactivation: activators of X-chromosome reactivation in mouse fibroblasts; 360,000 tested, 0.055% active; XiGFP mouse fibroblasts, % GFP-positive cells imaging, 3 d; cells co-treated with 5-aza-dC sensitizer; scaled so ellipticine positive control = 100%; activation, % at 7.58 µM; AID 743238;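 active = mean normalized replicate activation at least 10% and every replicate at or above 10%; inconclusive = only one of the two criteria met; inactive = mean below 10% and not all replicates reach 10%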;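 note: 0% = median of on-plate neutral control wells and 100% = ellipticine 6 µM median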
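System: XiGFP fibroblasts, SV40-immortalized. Medium: DMEM plus 5-aza-dC sensitizer. Doses: single point. Timing: 3 d treatment, 15 min room-temperature fixation. Control set: ellipticine 6 µM.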
PglD inh SP: PglD (C. jejuni) inhibition confirmation | inhibition, % at 20 µM | Purified C. jejuni PglD, DTNB absorbance 412 nm | shares compounds with PglD DTNB | 320 tested, under 10 active;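 active = mean inhibition across replicates of at least 20% with every single replicate also at 20% or more; inconclusive = mean inhibition at least 20% but some replicate falls below 20%; inactive = mean inhibition under 20% and not all replicates reach it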;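 note: initial rate of CoA release by acetyl transfer from AcCoA to the UDP-4-amino sugar; 0% = median of neutral control wells and 100% = median of positive control wells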
* hit, by the source's call.

`CCn1cc(C(=O)NCCCN2CCCC(C)C2)c(=O)c2cc(S(=O)(=O)N3CCOCC3)ccc21` (configuration not stated) gave Statin myotox sup 8.0, FGF22 binding -0.2, E-selectin induc 0.8, DENV2 CPE rescue 2.9, PglD DTNB 24.2*, Xi reactivation 0.0 and PglD inh SP 8.4.
CCNC(=O)C1CC(=O)N(Cc2ccc3c(c2)OCO3)C(=Nc2ccc(OCC)cc2)S1 (configuration not stated) was read as Statin myotox sup 4.7, PglD DTNB 24.2* and PglD inh SP -7.2.
`CS(=O)(=O)Nc1ccc2c(c1)[C@H]1C[C@H](CC(=O)NC3CCCC3)O[C@H](CO)[C@H]1O2` gave Statin myotox sup 0.6, FGF22 binding 0.1, E-selectin induc 0.6, DENV2 CPE rescue 0.2, PglD DTNB -1.3 and Xi reactivation 0.0.
For CO[C@@H]1CN(C)C(=O)c2ccc(NC(=O)c3ccccc3)cc2OC[C@@H](C)N(C)C[C@H]1C the results were E-selectin induc 0.0, DENV2 CPE rescue 16.5 and Xi reactivation 0.3.
`COc1cc(NC(=O)Cc2nn(C)c(=O)c3ccccc23)cc(OC)c1` gave Statin myotox sup 6.1, PglD DTNB 21.0* and PglD inh SP -5.0.
For O=S(=O)(c1cccs1)N1CCN(Cc2nc3ccccc3s2)CC1 the results were Statin myotox sup 20.6, E-selectin induc 0.3, PglD DTNB 24.1* and PglD inh SP -0.9.
`COc1ccc(NC(=O)Nc2ccc3c(c2)CC(=O)N([C@H](C)CO)C[C@@H](C)[C@H](CN(C)C(=O)NC(C)C)O3)cc1` gave Statin myotox sup 12.3, FGF22 binding 0.0, E-selectin induc -0.3, DENV2 CPE rescue 5.9, PglD DTNB -0.5 and Xi reactivation 0.3.
For CN1C[C@@H]2[C@H](c3ccccc31)[C@@H](CO)N2C(=O)CN1CCOCC1 the results were Statin myotox sup -3.5, FGF22 binding 0.3, E-selectin induc 0.1, DENV2 CPE rescue -10.9, PglD DTNB -1.3 and Xi reactivation 0.3.
For C[C@@H]1CN([C@H](C)CO)C(=O)c2cc(NC(=O)Nc3ccc(F)cc3)ccc2O[C@H]1CN(C)S(=O)(=O)c1ccc(F)cc1 the results were Statin myotox sup 0.9, FGF22 binding 0.2, E-selectin induc 0.3, DENV2 CPE rescue -1.6, PglD DTNB -4.4 and Xi reactivation -0.1.
For CN(c1ccccc1)S(=O)(=O)c1ccc2[nH]c(=O)oc2c1 the results were Statin myotox sup -0.5, FGF22 binding -0.2, DENV2 CPE rescue -3.2, PglD DTNB 29.1*, Xi reactivation 0.3 and PglD inh SP 2.9.
COc1ccc(S(=O)(=O)N(C)C[C@@H]2Oc3c(NC(=O)c4ccc(-c5nccs5)cc4)cccc3C(=O)N([C@@H](C)CO)C[C@H]2C)cc1 was read as Xi reactivation -0.1.
`CCCN(C)C[C@@H]1OCCCC[C@@H](C)Oc2ccc(N(C)C)cc2C(=O)N([C@@H](C)CO)C[C@@H]1C` gave Statin myotox sup -17.0, FGF22 binding -1.1, E-selectin induc 0.1, DENV2 CPE rescue -3.4, PglD DTNB 2.7 and Xi reactivation 0.0.
`COc1ccc(NC(=O)N2CCCc3cc(C)ccc32)c(OC)c1` gave FGF22 binding -0.2, E-selectin induc 0.1, DENV2 CPE rescue inconclusive, PglD DTNB 30.4*, Xi reactivation -0.1 and PglD inh SP -7.6.
CCCCOc1ccc(CC(=O)NCC(=O)O)cc1 was read as PglD DTNB 23.3* and PglD inh SP -2.7.
CN(C)C(=O)C[C@H]1C[C@@H]2c3cc(NC(=O)Nc4ccccc4F)ccc3O[C@@H]2[C@H](CO)O1 was read as Statin myotox sup 0.4, FGF22 binding -0.2, E-selectin induc 0.0, DENV2 CPE rescue 2.7, PglD DTNB -4.1 and Xi reactivation 0.0.
Screening COC(=O)C1CSC(C(=O)OC)N1C(=O)CN1CCN(c2ccc(OC)cc2)CC1 (configuration not stated) returned FGF22 binding 0.1, PglD DTNB 59.1*, Xi reactivation 0.0 and PglD inh SP 2.8.
CC(C)NC(=O)Nc1ccc2c(c1)CC(=O)N(C)C[C@@H](C)[C@@H](CN(C)C(=O)NC(C)C)O2 was read as Xi reactivation 0.3.
`COc1ccc([N+](=O)[O-])cc1NC(=O)CCN1CCOCC1` gave Statin myotox sup -6.8, FGF22 binding -0.1, DENV2 CPE rescue 0.5, PglD DTNB 20.8*, Xi reactivation 0.1 and PglD inh SP -3.7.
Screening C=C(C)Cn1c2ccc(NC(=O)NCc3ccccc3)cc2c(=O)n1C returned Statin myotox sup -2.4, FGF22 binding 0.5, E-selectin induc -0.1, DENV2 CPE rescue -2.2, PglD DTNB 20.4*, Xi reactivation 0.0 and PglD inh SP -6.7.
For Cc1cc(C)c2c(NC(N)=S)n[nH]c2n1 the results were Statin myotox sup 4.3, FGF22 binding 0.1, DENV2 CPE rescue -8.6, PglD DTNB 25.7*, Xi reactivation 0.0 and PglD inh SP -0.3.
CCNC(=O)C[C@H]1CC[C@@H]2[C@H](COc3ccc(NC(=O)Nc4c(C)noc4C)cc3C(=O)N2C)O1 was read as Statin myotox sup -6.6, FGF22 binding -0.1, E-selectin induc 0.1, DENV2 CPE rescue 17.9, PglD DTNB -0.5 and Xi reactivation 0.1.
Screening CC(=O)c1cccc(NC(=O)NCc2cccnc2)c1 returned Statin myotox sup -22.4, FGF22 binding 0.1, DENV2 CPE rescue 4.9, PglD DTNB 22.0* and PglD inh SP 1.6.
CC(=O)Nc1cccc2c1O[C@@H](CN(C)S(C)(=O)=O)[C@@H](C)CN(C)C2=O was read as Xi reactivation 0.2.
`CCN1/C(=C\C=C(C(C)=O)C(C)=O)Sc2ccccc21` gave FGF22 binding 0.7, E-selectin induc 4.6, DENV2 CPE rescue -5.4 and Xi reactivation 0.0.
For COc1cc(CC(=O)NCc2ccco2)cc(OC)c1OC the results were Statin myotox sup 6.8, E-selectin induc 0.2, PglD DTNB 21.9* and PglD inh SP -1.2.
Screening CC(C)Cc1cc(CN2CCCC(CO)(Cc3cccc(Cl)c3)C2)[nH]n1 (configuration not stated) returned Statin myotox sup -5.1, FGF22 binding 0.2, DENV2 CPE rescue 1.7 and Xi reactivation 0.0.
Screening C[C@H](CO)N1C[C@H](C)[C@@H](CN(C)Cc2ccc3c(c2)OCO3)Oc2ccc(NC(=O)Cc3cn(C)c4ccccc34)cc2CC1=O returned Statin myotox sup 19.4, FGF22 binding -0.5, DENV2 CPE rescue -7.3, PglD DTNB 2.1 and Xi reactivation -0.3.
For O=C1CSCN1c1ccc(Cl)cc1 the results were Statin myotox sup 9.3, FGF22 binding -0.1, E-selectin induc 2.3, DENV2 CPE rescue inconclusive, PglD DTNB 83.1*, Xi reactivation 0.2 and PglD inh SP 9.5.
For Cc1ccccc1CN1[C@@H](Cc2ccccc2)COCCS1(=O)=O the results were E-selectin induc 1.1, PglD DTNB -3.7 and Xi reactivation 0.1.

Screens deposited in PubChem by Broad Institute.
